Compounds with a hit are over-represented: about 2.1% of the library has one in this group of screens.
Autophagy mod: alters autophagy in cells; MEF GFP-LC3 puncta imaging; test concentration mostly 10 µM; calls only at 10 µM (by protocol); actives 0.98% (n = 190,000); AID 463193;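 active = percentage of spot-positive cells more than 3 SD above its plate mean, without a fluorescence outlier flag or 80% toxicity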;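 also: spot-positive cell cutoff set from DMSO-treated cells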
Hsp70 act: switches on Hsp70 transcription | activation, % at 10 µM | actives 0.04% (n = 200,000) | HeLa Hsp70 promoter luciferase reporter, luminescence; scaled: vehicle 0, proteasome-inhibitor control 100% | AID 1203;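 active = activation above the mean across all tested compounds plus 3 SD, cutoff set per campaign, cut at about 5.5% in these data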;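 also: 100% = MG132 at 30 µM as the positive control and 0% = DMSO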
MT stabilizer: stabilizes microtubules in HeLa cells; HeLa tubulin immunostaining HCS, 24 h; share of cells brighter than vehicle mean+2SD; % tubulin-high responders, % at 10 µM; AID 2205; actives 0.83% (n = 200,000);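 active = plate Z-score above 3 for both tubulin-high and condensed-nucleus cell shares, with cell loss under 80%, at 10 µM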;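 also: anti alpha tubulin signal scored within the nucleus-defined area of each cell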
bCat nuc transl: beta-catenin nuclear translocation modulation. actives 0.3% (n = 190,000). HeLa beta-catenin nuclear translocation, immunofluorescence imaging. AID 1665. nuclear translocation activity, % at 5 µM;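 active = nuclear translocation activity above 50% at 5 µM, with a well cell count of 50 or more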;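 also: per-cell ratio of nuclear to cytoplasmic median beta-catenin stain intensity; plate controls were DMSO negative control for no effect and GSK-3 inhibitor IX positive control for full effect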
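Test system: human HeLa cells, native beta-catenin. Compound dosing: 5 µM primary single dose, 0.1% DMSO, 0.02–20 µM confirmation series. Incubation: compound exposure 24 h at 37°C. Detection: beta-catenin immunostaining with DAPI counterstain, 20x imaging, 6 fields/well. Read-out basis: Nuclear/cytoplasmic beta-catenin signal ratio, % activation.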
Dynein transport: blocks dynein driven cargo transport along microtubules | 3617.4 mouse cells, GR-EGFP nuclear translocation imaging; test concentration mostly 20 µM; stimulated with dexamethasone, 1 µM; stronger effect = lower value | z-score, hits read low | actives 0.47% (n = 220,000) | AID 1381;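 active = plate z-score of nuclear minus cytoplasmic receptor signal below a set negative limit, without overly bright fluorescence or cell loss, cut at about -3.5 in these data, passing the limit was not always enough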;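 also: z-score of nuclear minus cytoplasmic ring GR-EGFP intensity difference per well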
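medium = tetracycline-free induction medium containing charcoal-stripped FBS | probe or stimulus = dexamethasone, 1.0 µM final | timing = 48 h induction, then 1 h compound, then 30 min agonist, 37 °C | detection = automated 10x imaging of fixed Hoechst-stained cells | read-out basis = nuclear versus cytoplasmic GR-EGFP signal, averaged per well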
Numbers without * were called inactive; i = inactive; nt = no result shown; + = active, no number.

SMILES	Autophagy mod	Hsp70 act	MT stabilizer	bCat nuc transl	Dynein transport
C=CCc1cc(Cl)ccc1OCCOCCNCCOC	i	0	1	1	-0.59
CSc1nc(N)nc(SCC(=O)c2ccccc2)c1C#N	+	0	2	0	3.2
COc1cc(/C=N/N=C/c2c[nH]c(=O)c(C#N)c2Nc2ccccc2)ccc1O	nt	nt	nt	0	0.34
c1ccc2nc(N3CCN(Cc4ccc5c(c4)OCO5)CC3)cnc2c1	i	0	6	1	2.1
CS/C(N)=N/S(=O)(=O)c1ccc(NC(C)=O)cc1	nt	nt	nt	0	0.95
COc1cccc(N2CN(CCc3ccccc3)CNC2=S)c1	nt	nt	nt	-3	0.11
Cc1c(Br)cc(C(=O)OC2CCN(C)CC2)c(C)c1C	+	0	3	2	2.1
COc1ccc(/C=N/NC(=O)CCn2c3ccccc3c3ccccc32)cc1O	i	0	18*	53*	-0.66
COc1ccccc1N1CCN(C(=O)c2c(-c3ccccc3)noc2C)CC1	i	0	28*	126*	-0.48
COc1ccc(C2=Nn3c(nnc3-c3ccccn3)SC2)cc1	i	0	52*	-1	-0.12
CC(/C=N/NC(=O)c1cc(C(C)(C)C)[nH]n1)=C\c1ccccc1	i	0	21	-1	-0.038
O=C1Nc2ccc(Br)cc2C12NNc1ccccc1O2 (stereo not drawn)	+	0	5	4	0.35
COc1ccccc1S(=O)(=O)Cc1ccc(C(=O)N2CCN(c3ccccc3)CC2)o1	i	0	2	-4	-0.41
Cc1ccc(C)c(C2=CSC3=NCCN23)c1	nt	0	2	1	0.55
Cc1cccc(C=Nc2ccccc2C(N)=O)c1	i	0	37	nt	0.14
CSc1nnc(-c2sc3cc(C(F)(F)F)cnc3c2-c2ccccc2)n1C	i	0	40*	nt	2.1
Cc1ccc(S(=O)(=O)NCCCNC(=O)N2CCOCC2)cc1	+	-1	4	-1	1.6
CCOC(=O)c1nn(-c2cccc(Cl)c2)c2nc(Nc3ccccc3)cc(=O)n12	i	0	3	nt	-0.23
Cc1ccc(NC(=O)Nc2ccc3c(c2)nc(C)n3C)cc1	i	0	2	-1	-1
COc1ccc(C(C[N+](=O)[O-])c2c(-c3ccccc3)cc3ccccn23)cc1 (stereo not drawn)	i	0	29*	-2	2.1
Cc1nn2c(COc3ccc(NC(=O)C(C)C)cc3)nnc2c2ccccc12	i	0	4	0	2
COc1ccc(-c2[nH]ncc2CN(C)CC2CCCCO2)cc1F (stereo not drawn)	+	0	nt	1	0.035
COC(=O)c1cc(=O)n(-c2ccc(F)cc2)c(=Nc2ccc(F)cc2)s1	i	1	7	-2	-4.2*
COc1cc(/C=N/Nc2nc(C)nc3c2cnn3-c2ccccc2)ccc1O	i	0	16*	63*	1.8
CNc1ccc(Br)cc(C(=O)/C=C/c2cccc(OC)c2)c1=O	i	0	13*	38	-1.7
SMILES	Autophagy mod	Hsp70 act	MT stabilizer	bCat nuc transl	Dynein transport
Cc1cccc(N2CCN(C(=O)c3ccc(Cl)c(S(=O)(=O)NCc4ccco4)c3)CC2)c1C	i	0	42*	1	2.4
Cc1onc(-c2ccccc2)c1C(=O)Nc1nc2c(s1)CCCC2	i	0	19*	0	0.32
CC1CC(C)CN(Cc2nc(N)nc(Nc3ccccc3)n2)C1 (stereo not drawn)	i	0	2	2	1
CCN(CC)CCn1c2ccccc2c2cnc(N)c(C#N)c21	+	0	3	-2	-0.17
COc1ccc(NC(=S)NCCN2CCOCC2)cc1	i	0	2	3	0.08
CC1CCCN(C(=O)CSc2nc3ncccc3[nH]2)C1 (stereo not drawn)	+	0	4	-1	0.054
FC(F)(F)c1cnc(COc2cc(Cl)cc(Cl)c2)c(Cl)c1	nt	nt	nt	-1	0.22
CCc1ccc(S(=O)(=O)/N=C2\C=CC(=O)c3ccccc32)cc1	i	0	1	1	-1.9
Cc1c(NC(=O)CSCc2c(F)cccc2Cl)c(=O)n(-c2ccccc2)n1C	i	0	6	-5	0.23
Cc1nc(C(=O)NC2CCOCC2)sc1C1(C)CC(c2cccc([N+](=O)[O-])c2)=NO1 (stereo not drawn)	nt	nt	nt	-1	-0.43
Cn1cc(C(=O)C(=O)N2CCCc3ccccc32)c2ccccc21	i	0	12*	1	-0.23
COc1ccc(OC)c(Nc2cc(C)nc3nc(C)nn23)c1	i	0	16*	8	-0.55
CCOc1ncccc1C(=O)OCc1ccc(Cl)cc1	i	0	3	0	-0.25
CCN(CC)c1ccc(/C=C(/C#N)C(=O)NC(C)C)o1	i	0	2	1	0.8
COc1ccc2[nH]cc(CCNS(=O)(=O)c3ccc(NC(C)=O)cc3)c2c1	+	0	3	-2	1.1
O=C(CC1(O)C(=O)N(CCc2ccccc2)c2ccccc21)c1ccccn1 (stereo not drawn)	i	0	4	1	-0.48
COc1ccc(CN2CCN(C(=O)C3CCC(CNS(=O)(=O)c4ccc(C)cc4)CC3)CC2)c(OC)c1OC (stereo not drawn)	+	0	6	-2	0.047
CCCC1=C(C(=O)OCC)C(/C=C/c2ccccc2)n2ncnc2N1 (stereo not drawn)	i	0	45*	nt	-0.76
COC(=O)c1[nH]c2c(c1C)C(=O)CC(c1cc(OC)ccc1OC)C2 (stereo not drawn)	nt	0	27*	-2	0.51
O=C(CN1C(=O)NC2(CCCC2)C1=O)OCc1cc(=O)n2cc(Br)ccc2n1	nt	nt	nt	-1	-0.89
CCOC(=O)/C=c1\s/c(=C\c2c(OC)ccc3ccccc23)c(=O)n1CC(=O)NCC1CCCO1 (stereo not drawn)	i	0	14	190*	-0.8
O=Cc1c(N2CCC3(CC2)OCCO3)nc2ccccn2c1=O	nt	nt	nt	0	-0.18
CCN(CC)CCNC(=O)C(=O)NCC1OCCN1S(=O)(=O)c1ccc([N+](=O)[O-])cc1 (stereo not drawn)	i	0	3	-1	-0.1
COc1ccc(N2CC(C(=O)N/N=C/c3ccc(C)cc3)CC2=O)cc1 (stereo not drawn)	i	0	21	54*	2
c1cc(CNc2ccc3c(c2)OCO3)ccn1	i	0	3	2	0.096
CCO[C@@H]1OC(C(=O)NCc2nc3ccccc3[nH]2)=C[C@H](C2CC2)[C@H]1CCCO	i	0	28*	9	0.59

Screening results from PubChem.
